Compound activity: PubChem, The Scripps Research Institute Molecular Screening Center
This is a sample that favours compounds with a hit; in the whole collection about 2.3% have one here.
bovine MsrA act – bovine MsrA enzyme activators, primary screen, biochemical, absorbance, HTS; activation, % at 10.6 µM; purified bovine MsrA, absorbance read-out; AID 602163, 2012; Methionine sulfoxide reductase A (Bos taurus); 0.3% of 360,000 active; in the data active = activation above about 7.5%;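 note: 0% = vehicle and 100% = reference activator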
MC4R ag barr – MC4R agonists recruiting beta-arrestin, primary screen, cell-based, luminescence, agonist arm of biased-ligand search; Melanocortin receptor 4 (Homo sapiens), P32245; U2OS MC4R beta-arrestin complementation; percent of melanotan II response, DMSO zero; activation, % at 8.9 µM; 0.98% of 360,000 active; AID 540308, 2011;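 active = activation above a per-plate cutoff, the mean activation of sample wells on that plate plus 3 SD, cut at about 8% in these data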
Target sequence (P32245 whole entry, looked up): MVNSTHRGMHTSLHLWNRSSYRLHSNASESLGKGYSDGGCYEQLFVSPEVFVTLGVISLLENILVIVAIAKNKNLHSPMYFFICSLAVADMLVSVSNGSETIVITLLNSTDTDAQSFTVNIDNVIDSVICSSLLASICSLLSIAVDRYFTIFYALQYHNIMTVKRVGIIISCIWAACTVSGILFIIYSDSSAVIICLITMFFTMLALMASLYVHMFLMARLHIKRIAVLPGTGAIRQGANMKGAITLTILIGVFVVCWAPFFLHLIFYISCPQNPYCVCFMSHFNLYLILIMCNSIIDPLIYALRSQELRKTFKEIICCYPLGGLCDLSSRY
MsrA inh – bovine MsrA enzyme inhibitors, primary screen, biochemical, absorbance, HTS; Methionine sulfoxide reductase A (Bos taurus); purified bovine MsrA, absorbance read-out; inhibition, % at 15.5 µM; 0.75% of 360,000 active; AID 651718, 2012;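 note: 0% = vehicle wells with enzyme and 100% = reference inhibitor wells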
MC4R antag cAMP – MC4R antagonists of cAMP signaling, primary screen, cell-based, TR-FRET, antagonist arm of biased-ligand search | MC4R-expressing cells, MTII-stimulated cAMP, LANCE TR-FRET | inhibition, % at 6.5 µM | Melanocortin receptor 4 (Homo sapiens), P32245 | 0.48% of 360,000 active;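 active = inhibition above its plate's cutoff, the mean of tested wells on that plate plus 3 SD, cut at about 29% in these data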;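 note: 0% = Melanotan II alone and 100% = Melanotan II plus saturating MCL0020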
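Assay system: human MC4R-expressing U2OS cells; reagent: Melanotan II stimulation of cells; dosing: 6.5 µM single dose; timing: compound 30 min, challenge 1 h, detection 1 h; signal: TR-FRET cAMP assay; replicates: one well per compound, no replicates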
MsrA conf – bovine MsrA inhibitors, retest, confirmation, biochemical, absorbance, HTS. shares compounds with MsrA inh. purified bovine MsrA, absorbance read-out. inhibition, % at 15.5 µM. 41% of 2,300 active. AID 651822, 2012;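 note: coupled to thioredoxin reductase with NADPH and selenocystamine and DMSO as substrate; 0% = vehicle only and 100% = full effect of reference inhibitor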
Starred values were filed as active, the others as inactive; . = not tested or not shown. Cut-off read from the data, not from the text of the source, unless noted: active = inhibition above about 4.5%; inactive = the rest.

SMILES	bovine MsrA act	MC4R ag barr	MsrA inh	MC4R antag cAMP	MsrA conf
Cc1nc(C)c(C(=O)N/N=C/c2cn(C)c3ccccc23)s1	-2	-1	5.1*	4	3
COc1ccc(CCNC(=O)C2CCN(S(=O)(=O)c3ccc(-n4cnnn4)cc3)CC2)cc1OC	-2	-1	56*	4	-1
COc1ccc2o/c(=N\O)c(C(=O)Nc3ccccc3OC)cc2c1	-12	4	0	-14	.
COc1ccc(/C=N/NC(=S)Nc2cccc(C(=O)O)c2)cc1	-6	-3	4	-5	.
Cc1ccc(C(=O)N/N=C/C=C/c2ccccc2)cc1	-5	-2	4.9*	6	4.6*
COc1cc(/C=N/NC(=S)Nc2cccc(C(=O)O)c2)ccc1O	-6	-1	5.1*	-3	5.6*
COc1cc2c(cc1OC)C(COc1cccc(C(F)(F)F)c1)NCC2 (stereo unspecified)	-3	-1	0	-4	.
COc1ccc(/C=N/NC(=O)c2ccc(CSc3nncn3C)cc2)cc1OC	-6	-2	4.8*	4	4
Cc1ccc(NC(=O)C(C)OC(=O)c2n[nH]c3ccccc23)cc1 (stereo unspecified)	-3	-4	-1	1	.
CCc1ccccc1NC(=O)CSc1nc(C)c(C)o1	1	-2	2	2	.
Cc1oc2cc3oc(=O)c4c(c3cc2c1C)CCC4	-2	-2	1	-6	.
C#CCn1c(=NC(=O)c2ccc(S(=O)(=O)N3CCCc4ccccc43)cc2)sc2cc(S(N)(=O)=O)ccc21	-5	-3	5.3*	4	4
C=CCn1c(=O)c2ccc(C(=O)NCc3ccccc3)cc2n(Cc2ccc(Cl)cc2)c1=O	-1	0	0	16	.
COc1ccc(NC(=O)/C=C2\SC(=O)NC2=O)cc1	-5	-1	4.8*	4	3
N#CCC(CNc1ncc(C(F)(F)F)cc1Cl)OC(=O)c1ccc(Cl)cc1 (stereo unspecified)	-2	0	-1	0	.
Cc1cc(C)n2nc(C(=O)Nc3ccc4c(c3)OCO4)nc2n1	-11	0	3	-5	.
CCCCN1CC(=O)N2[C@H]3c4cc(Cl)ccc4OC[C@@H]3[C@H](c3ccccc3)[C@]2(C)C1=O	-1	5	-1	10	.
COc1cc(/C=C(\C#N)C(=O)NCC2CCCO2)ccc1OCC(=O)O (stereo unspecified)	-6	0	5.5*	-8	4
O=c1[nH]c(=S)c2c(n1-c1ccccc1)CCC2	-6	-1	5.8*	8	3
Cc1ccc(/C=N\Nc2nc3ccc(Cl)cc3[nH]2)o1	0	-2	4.7*	6	4
O=C(Nc1ccc(Cl)c(S(=O)(=O)N2CCOCC2)c1)c1n[nH]c(=O)c2ccccc12	-2	-1	-1	1	.
COc1ccc(/C=C2\SC(=O)N(CCNC(=O)C3=COCCO3)C2=O)cc1	-3	-3	8.5*	-14	3
COc1ccccc1N1CCN(S(=O)(=O)c2ccc(-c3ccc(=O)[nH]n3)o2)CC1	-3	-3	0	0	.
Cc1[nH]nc(Nc2ccc(Br)cc2)c1[N+](=O)[O-]	-3	-2	5.4*	10	3
CC1(NC(=S)Nc2ccc(NC(=S)NC3(C)CCS(=O)(=O)C3)cc2)CCS(=O)(=O)C1 (stereo unspecified)	-3	-2	0	2	.
SMILES	bovine MsrA act	MC4R ag barr	MsrA inh	MC4R antag cAMP	MsrA conf
COc1ccccc1NC(=O)c1nc(S(=O)(=O)Cc2ccccc2)ncc1Cl	-3	-7	2	5	.
CC(=O)c1ccc(Oc2cc(C(F)(F)F)cnc2C(N)=O)cc1	-2	0	-2	4	.
O=C(O)c1ccc(N2C(=O)c3cccc4c(C(=O)O)ccc(c34)C2=O)cc1	-4	0	5.5*	11	2
C/C(=N\NC(=O)c1ccc(F)cc1)c1ccc(N2CCOCC2)cc1	-3	0	2	8	.
CCOC(=O)C1CCN(C(=O)c2cccc(S(=O)(=O)N3CCCc4ccccc43)c2)CC1	-1	-4	-1	9	.
Nc1ccc(C(=O)C(=O)c2ccc(N)cc2)cc1	-6	1	7.5*	-1	6.8*
O=C(Cc1ccccc1)N/N=C/c1cccn1-c1ccc([N+](=O)[O-])cc1	-3	-1	0	14	.
COc1ccc(CN=C(C#N)C2=C(O)c3ccccc3C2=O)cc1	-7	3	2	-5	.
CCCCNC(=O)c1ccc2c(c1)N(C)C(=O)c1ccccc1S2	-1	0	-1	7	.
C/C(CCCO)=N/Nc1ccc([N+](=O)[O-])cc1[N+](=O)[O-]	-4	-4	14*	17	7.0*
CN1/C(=C/C(=O)C2CCC2)Sc2ccccc21	-4	-1	8.3*	7	5.9*
Cc1cccc(OCc2nnc(N)s2)c1C	-9	2	-1	-3	.
CCOC(=O)C(C)/C(C)=N\Nc1ccc([N+](=O)[O-])cc1[N+](=O)[O-] (stereo unspecified)	-4	-2	15*	20	13*
CC(C)(C)S(=O)(=O)/C(C#N)=N/Nc1ccc(C#N)cc1	-4	0	4	8	.
COc1cc(/C=N\Nc2nc3ccccc3o2)cc(OC)c1OC	-4	1	5.2*	10	3
O=C(CCC(=O)Nc1nnc(C2CCCCC2)s1)Nc1ccc(F)cc1	-2	-1	-1	-1	.
COc1ccc(/C=N/NC(=O)c2[nH]c3ccc(C)cc3c2-c2ccccc2)c(C(=O)O)c1OC	-5	-3	6.2*	-5	4
O=c1c(-c2ccccc2)coc2c(CN3CCCC3)c(O)ccc12	-5	-3	5.5*	5	2
COc1ccc(/C=N/Nc2nc(C)nc(N)n2)cc1	-4	-1	4.7*	-1	3
Cc1ccc(C(=O)N/N=C\c2ccc(Br)o2)o1	-10	0	6.4*	-1	6.7*
CCc1cccc(N=c2c([N+](=O)[O-])nn(-c3ccc(Cl)cc3)n2O)c1	-3	0	5.4*	2	5.3*
COc1ccc(N=C2CC(C)(C)CC(=O)/C2=C(/O)c2ccccc2)cc1	-2	0	4.9*	12	1
O=C(O)c1cccc2c1C(=O)c1cc([N+](=O)[O-])cc([N+](=O)[O-])c1-2	-12	0	5.6*	-19	4
NC(=S)N/N=C/c1ccc(-c2ccccc2)o1	-5	-4	6.7*	1	4
Cc1cc(Cl)ccc1OCC(=O)N/N=C/c1ccc(OC2OC(CO)C(O)C(O)C2O)cc1 (stereo unspecified)	-5	0	1	-8	.
